From PubChem
A selection: hits, their analogues and other compounds. The true share with any hit is near 2%.
CDK5 p35 inh: CDK5/p35 (human) kinase inhibition. Q00535+Q15078. Recombinant CDK5/p35, ADP-Glo luminescence, 60 min. inhibition, % at 10 µM. actives 0.01% (n = 330,000). AID 488839;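 active = highest replicate inhibition of at least 50% and at least 75% of replicates reaching 50%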;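 note: plate controls were DMSO neutral control for no effect and GW8510 at 10 µM for full effect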
CAL PDZ FP-1: inhibitors of human CAL PDZ peptide binding | Q9HD26 | purified CAL PDZ, TMR-peptide fluorescence polarization, 1 h | inhibition, % at 20 µM | actives 0.02% (n = 330,000);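 active = highest replicate inhibition of at least 40%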;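 note: plate controls were DMSO neutral control wells for no effect and unlabeled competitor peptide control wells for full effect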
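material = purified tagged CAL PDZ domain construct (CerCALP) | buffer or medium = sodium phosphate/NaCl buffer pH 7.4 with TCEP, IgG, Thesit | reagent = TMR-labelled reporter peptide T*-PRC34 bound in PDZ groove | incubation = 1 h room-temperature incubation prior to read | measured by = fluorescence polarization (mP) | evaluation = percent inhibition from loss of millipolarization | control set = unlabelled peptide and DMSO controls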
Statin myotox sup: suppressors of simvastatin-induced myotoxicity in C2C12 myotubes; ATP luminescence, 48 h; scaled: DMSO 0, geranylgeraniol control 100; rescue of ATP level, % at 7.49 µM; actives 0.78% (n = 330,000);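 active = mean ATP rescue above about 67%, or every replicate alone reaching that limit, limit read from the data, passing the limit was not always enough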;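 note: myotubes were challenged with 10 µM simvastatin during compound exposure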
dFosB act: activators of mouse delta FosB homodimer; P13346; purified delta FosB, TAMRA-CDK5 oligo fluorescence polarization; percent of positive-control signal above neutral wells; activation, % at 25 µM; actives 0.99% (n = 340,000);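 active = mean activation above about 17%, with every replicate also reaching it, limit read from the data, passing the limit was not always enough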
Target sequence (P13346 whole entry, looked up): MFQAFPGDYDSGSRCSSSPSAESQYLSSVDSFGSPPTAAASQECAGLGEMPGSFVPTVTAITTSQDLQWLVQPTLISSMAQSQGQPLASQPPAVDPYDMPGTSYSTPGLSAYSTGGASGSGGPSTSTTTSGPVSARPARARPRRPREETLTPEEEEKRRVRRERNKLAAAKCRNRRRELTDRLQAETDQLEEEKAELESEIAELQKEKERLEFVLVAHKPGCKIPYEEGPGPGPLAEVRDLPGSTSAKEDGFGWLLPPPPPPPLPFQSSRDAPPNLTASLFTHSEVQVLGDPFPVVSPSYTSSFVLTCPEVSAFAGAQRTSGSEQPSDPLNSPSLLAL
S100A4 MyoIIA: blocks human S100A4 binding to myosin IIA peptide; P26447; S100A4/TAMRA-MyoIIA peptide fluorescence polarization; inhibition, % at 10.7 µM; actives 0.14% (n = 360,000); AID 652163;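 active = mean inhibition of at least 70% across replicates, with every replicate also reaching that level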
Target sequence (P26447 whole entry, looked up): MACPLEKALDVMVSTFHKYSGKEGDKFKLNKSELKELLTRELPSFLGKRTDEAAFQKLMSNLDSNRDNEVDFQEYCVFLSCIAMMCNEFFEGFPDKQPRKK
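incubation = readout 5 min after mixing, signal stable up to 60 min | system = S100A4 monomer protein | buffer or medium = HEPES pH 7.2 with CaCl2, KCl, NaCl, DTT, Triton | benchmarks = neutral control DMSO, positive control TFP | also added = fluorescent myosin IIA peptide, 5 nM | compound dosing = one concentration per compound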
CAL PDZ FP-2: blocks peptide binding to the human CAL PDZ domain; inhibition, % at 24.9 µM; Q9HD26; purified CAL PDZ, TMR-peptide fluorescence polarization, 1 h; actives 0.92% (n = 300,000); AID 602252;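 active = mean inhibition of at least 30% with at least half of replicates also reaching 30%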;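 note: 0% = DMSO neutral control and 100% = excess unlabeled competitor peptide PRC23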
The depositor's hits bear a star.

For O=C1C(=O)N(Cc2ccccc2)C(=O)N1CCN1C(=O)c2ccccc2C1=O the results were CDK5 p35 inh -1.9, CAL PDZ FP-1 0.3, dFosB act -4.9 and S100A4 MyoIIA 3.7.
For C[C@@H]1CN([C@H](C)CO)C(=O)c2cc(C#Cc3ccccc3)cnc2O[C@H]1CN(C)C(=O)c1ccccc1F the results were S100A4 MyoIIA 3.9.
Screening O=C(COC(=O)c1cc(=O)c2ccccc2o1)NCc1ccccc1 returned CDK5 p35 inh 1.5, CAL PDZ FP-1 -0.9, Statin myotox sup 5.9, dFosB act -4.4, S100A4 MyoIIA -9.2 and CAL PDZ FP-2 50.3*.
For Cc1sc(NC(=O)c2ccco2)c(C(c2cccnc2)N2CCC(C)CC2)c1C (stereo unspecified) the results were CDK5 p35 inh 1.4, CAL PDZ FP-1 -0.3, Statin myotox sup -11.3, dFosB act -8.4 and CAL PDZ FP-2 42.8*.
O=C(Cc1ccccn1)N[C@@H]1CC[C@@H](CCNS(=O)(=O)c2cccc(F)c2)O[C@H]1CO was read as Statin myotox sup -6.4 and S100A4 MyoIIA 131.7*.
`Cc1c(C(=O)N2CCCC2)c(S(=O)(=O)N2CCCCC2)c(C)n1C` gave CDK5 p35 inh -1.5, CAL PDZ FP-1 -1.2, Statin myotox sup -2.2, dFosB act -4.5, S100A4 MyoIIA 1.2 and CAL PDZ FP-2 -0.4.
Screening CC1=CC(C)C(CN(CCC[N+](C)(C)C)C(=O)Nc2ccccc2)C(C)C1 (stereo unspecified) returned CDK5 p35 inh 0.2, CAL PDZ FP-1 -0.4, dFosB act 5.4, S100A4 MyoIIA 17.7 and CAL PDZ FP-2 42.1*.
O=C(Nc1ccc2nc(-c3cccnc3)[nH]c2c1)C12CC3CC(CC(C3)C1)C2 was read as CDK5 p35 inh -0.4, CAL PDZ FP-1 -4.4, Statin myotox sup 75.5*, dFosB act 0.5 and CAL PDZ FP-2 -7.3.
CCn1cc(/C=N\NC(=O)c2c[nH]c3ccccc23)c(C)n1 was read as CDK5 p35 inh -0.5, CAL PDZ FP-1 -0.7, dFosB act 1.3 and CAL PDZ FP-2 -2.9.
For Cn1cnnc1SCC(=O)Nc1ccccc1 the results were CDK5 p35 inh -0.9, CAL PDZ FP-1 -0.9, Statin myotox sup 5.5, dFosB act -5.2 and S100A4 MyoIIA 0.2.
O=c1c2cc3c(cc2[nH]c(=S)n1CCN1CCOCC1)OCO3 was read as CDK5 p35 inh -0.2, Statin myotox sup -8.4, dFosB act 4.6 and CAL PDZ FP-2 45.3*.
CCN1C(=O)/C(=C/C=C2\N(CC)c3cc(S(=O)(=O)N(C)C)ccc3N2c2ccccc2)SC1=S was read as CDK5 p35 inh 1.8, CAL PDZ FP-1 -3.6, dFosB act 91.2*, S100A4 MyoIIA -114.0 and CAL PDZ FP-2 -2.3.
Screening Cc1cc(C)c(NC(=O)CN2C(=O)NC(CCc3ccccc3)C2=O)c(C)c1 (stereo unspecified) returned CDK5 p35 inh -0.9, CAL PDZ FP-1 -2.9, Statin myotox sup -5.7, dFosB act -7.3, S100A4 MyoIIA -0.4 and CAL PDZ FP-2 -5.1.
For CCOC(=O)c1c(NC(=O)C2CCCO2)sc(C(N)=O)c1C (stereo unspecified) the results were CDK5 p35 inh -0.3, CAL PDZ FP-1 -1.8, Statin myotox sup -5.5, dFosB act -2.8 and CAL PDZ FP-2 -0.5.
Cn1c(=O)c(=O)n(C)c2cc(N3CCOCC3)c(NS(=O)(=O)c3ccc([N+](=O)[O-])cc3)cc21 was read as CDK5 p35 inh 0.7, CAL PDZ FP-1 -2.5, Statin myotox sup 108.7*, dFosB act -7.0, S100A4 MyoIIA 2.4 and CAL PDZ FP-2 -3.4.
Screening Cc1ccc(NC(=S)NNC(=S)NCc2ccccc2)cc1 returned CDK5 p35 inh 0.6, CAL PDZ FP-1 -1.4, Statin myotox sup 11.7, dFosB act 1.6 and CAL PDZ FP-2 -4.7.
`N#CC1CN(Cc2ccccc2)CN(Cc2ccccc2)C1` gave CDK5 p35 inh 0.6, CAL PDZ FP-1 0.1, dFosB act 0.0 and S100A4 MyoIIA 0.4.
For C=CCOc1ccc(/C(O)=C2/C(=O)C(=O)N(CCCN3CCOCC3)C2c2ccccc2)cc1 (stereo unspecified) the results were CDK5 p35 inh -2.1, CAL PDZ FP-1 -0.7, dFosB act -0.2 and CAL PDZ FP-2 -3.5.
CCCCn1c(N)c(N(CC)C(=O)c2ccccc2F)c(=O)[nH]c1=O was read as CDK5 p35 inh 1.2, CAL PDZ FP-1 -0.4, Statin myotox sup 13.7, dFosB act 8.3, S100A4 MyoIIA -18.7 and CAL PDZ FP-2 33.0*.
For CCN(c1ccc(OCC(=O)OCC(=O)c2c(N)n(C)c(=O)n(C)c2=O)cc1)S(=O)(=O)c1ccccc1 the results were CDK5 p35 inh -1.1, CAL PDZ FP-1 -2.2, Statin myotox sup 5.3, dFosB act -13.0, S100A4 MyoIIA 2.6 and CAL PDZ FP-2 2.1.
O=C(CCl)N1c2ccccc2CCc2ccccc21 was read as CDK5 p35 inh 0.3, CAL PDZ FP-1 -15.6, Statin myotox sup 20.1, dFosB act 2.8, S100A4 MyoIIA -0.2 and CAL PDZ FP-2 45.5*.
CC(C)NC(=O)Nc1ccc2c(c1)C(=O)N([C@@H](C)CO)C[C@H](C)[C@H](CN(C)Cc1ccncc1)OCCCC[C@@H](C)O2 was read as S100A4 MyoIIA 1.4.
For N#Cc1ccc(CSCC(=O)NN=C2CCCC2)cc1 the results were CDK5 p35 inh 0.1, CAL PDZ FP-1 -0.7, Statin myotox sup -5.5, dFosB act -3.8, S100A4 MyoIIA -2.3 and CAL PDZ FP-2 -2.8.
For CSc1cc(CS(=O)(=O)c2ccccc2)nc(-c2ccccc2)n1 the results were CDK5 p35 inh -0.9, CAL PDZ FP-1 -1.0, dFosB act 4.1, S100A4 MyoIIA -0.5 and CAL PDZ FP-2 79.5*.
Cc1nnc(SCC(=O)Nc2sc3c(c2C(=O)c2ccccc2)CCCC3)s1 was read as CDK5 p35 inh 0.7, CAL PDZ FP-1 -0.7, dFosB act -4.2 and CAL PDZ FP-2 -1.7.
`Cc1nc(SCC(=O)N2CCN(C(=O)c3cccs3)CC2)c2c(C)c(C)sc2n1` gave CDK5 p35 inh 0.1, CAL PDZ FP-1 -1.2, Statin myotox sup 17.3, dFosB act -16.4, S100A4 MyoIIA -1.2 and CAL PDZ FP-2 0.3.
For O=S(=O)(N[C@@H]1CC[C@H](CCn2cc(-c3cccnc3)nn2)O[C@@H]1CO)c1ccc(F)cc1 the results were Statin myotox sup 3.0 and S100A4 MyoIIA -16.7.
`Nc1ccc(-c2c3ccc(=O)cc-3oc3cc(O)ccc23)cc1C(=O)O` gave CDK5 p35 inh 0.4, CAL PDZ FP-1 -2.2, dFosB act -1.4, S100A4 MyoIIA 9.4 and CAL PDZ FP-2 41.0*.
Screening O=C(NCc1ccc(Cl)cc1)c1ccc(CNc2c(N3CCOCC3)c(=O)c2=O)cc1 returned CDK5 p35 inh -1.9, CAL PDZ FP-1 -1.0, dFosB act -2.1, S100A4 MyoIIA -2.4 and CAL PDZ FP-2 69.4*.
